Test results: ChEMBL document CHEMBL2406939, “Structure, synthesis, and biological activity of a C-20 bisacetylenic alcohol from a marine sponge Callyspongia sp” (J Nat Prod, 2013)
Activity calls are given as the source filed them. The calls are words filed in the database; no cut-off is given here.

Tests used:
[1] = Antiproliferative activity against temperature-sensitive rat lymphatic endothelial cells assessed as cell viability at 10 uM after 48 hrs by MTS assay; type: functional; settings: read-out: Activity
Method in brief: (§1)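 TR-LE cells kept on type I collagen-coated dishes in HuMedia-EB2/EG + 10% FBS at permissive 33 °C. Seeded at 8 × 10^3 cells/well in DMEM + 10% FBS on collagen I-coated plates. Allowed 3 h to adhere, then exposed to compounds (final 0.1–100 μM) for 48 h. Viability by MTS assay. Final DMSO ≤0.5% (v/v).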

Endothelial cell = assay: Antiproliferative activity against temperature-sensitive rat lymphatic endothelial cells assessed as cell viability at 100 uM after 48 hrs by MTS assay; type: functional, cell-based; method in brief: as §1
HeLa = assay: Antiproliferative activity against human HeLa cells after 48 hrs by MTS assay; type: functional, cell-based
Method in brief: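 HeLa cells grown in EMEM + 10% FBS at 37 °C, 5% CO2. Seeded at 3 × 10^3 cells/well in EMEM + 10% FBS, incubated 24 h, then exposed to compounds for 48 h. Viability read by MTS assay. Final DMSO ≤0.5% (v/v). IC50 from viability.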

[2] = Antiproliferative activity against temperature-sensitive rat lymphatic endothelial cells after 48 hrs by MTS assay; settings: Endothelial cell

C#CC(=O)/C=C/CCCCCCCCCC/C=C/C(O)C#C (stereo unspecified)
viability at 10 µM [1]: 78%

C#CC(=O)/C=C/CCCCCC
Activity (Endothelial cell): inactive

C#CC(O)/C=C/CCCCCC (stereo unspecified)
Activity (Endothelial cell): inactive

CC(=O)O[C@H]1C(=O)[C@@]2(C)[C@H]([C@H](OC(=O)c3ccccc3)[C@]3(O)C[C@H](OC(=O)[C@H](O)[C@@H](NC(=O)c4ccccc4)c4ccccc4)C(C)=C1C3(C)C)[C@]1(OC(C)=O)CO[C@@H]1C[C@@H]2O [PACLITAXEL]
IC50 (HeLa): 1.7 nM

CC[C@]1(O)C[C@H]2CN(CCc3c([nH]c4ccccc34)[C@@](C(=O)OC)(c3cc4c(cc3OC)N(C=O)[C@H]3[C@@](O)(C(=O)OC)[C@H](OC(C)=O)[C@]5(CC)C=CCN6CC[C@]43[C@@H]65)C2)C1 [VINCRISTINE]
IC50 (HeLa): 4.3 nM | IC50 [2]: 80 nM
